Experimental data published in ChEMBL document CHEMBL4190353, “Synthesis, structure-activity relationships and preliminary mechanism of action of novel water-soluble 4-quinolone-3-carboxamides as antiproliferative agents” (Eur J Med Chem, 2017).

Key:
[1] = Solubility in water; type: physicochemical
HEp-2 = assay: Cytotoxicity against human Hep2 cells assessed as reduction in cell viability incubated for 24 hrs by MTT assay; type: functional, cell-based; conditions: HEp-2, 24 h
Outline: (§1)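 Cells were kept in McCoy's 5A with 10% fetal bovine serum, streptomycin and 100 units·mL⁻¹ penicillin at 37 °C under 5% CO₂/95% air. Viability was read by MTT optical density. IC50 is the concentration that lowers optical density by 50% relative to untreated cells. Values are means with SD of at least three independent determinations.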

MCF7 = assay: Cytotoxicity against human MCF7 cells assessed as reduction in cell viability incubated for 24 hrs by MTT assay; type: functional, cell-based; conditions: MCF7, 24 h; outline: as §1
BGC-823 = assay: Cytotoxicity against human BGC823 cells assessed as reduction in cell viability incubated for 24 hrs by MTT assay; type: functional, cell-based; conditions: BGC-823, 24 h; outline: as §1
HepG2 = assay: Cytotoxicity against human HepG2 cells assessed as reduction in cell viability incubated for 24 hrs by MTT assay; type: functional, cell-based; conditions: HepG2, 24 h; outline: as §1
HeLa = assay: Cytotoxicity against human HeLa cells assessed as reduction in cell viability incubated for 24 hrs by MTT assay; type: functional, cell-based; outline: as §1
PC-3 = assay: Cytotoxicity against human PC3 cells assessed as reduction in cell viability incubated for 24 hrs by MTT assay; type: functional, cell-based; conditions: PC-3, 24 h; outline: as §1
HCT-8 = assay: Cytotoxicity against human HCT8 cells assessed as reduction in cell viability incubated for 24 hrs by MTT assay; type: functional, cell-based; conditions: HCT-8, 24 h; outline: as §1
HCT-116 = assay: Cytotoxicity against human HCT116 cells assessed as reduction in cell viability incubated for 24 hrs by MTT assay; type: functional, cell-based; conditions: HCT-116, 24 h; outline: as §1
RKO = assay: Cytotoxicity against human RKO cells assessed as reduction in cell viability incubated for 24 hrs by MTT assay; type: functional, cell-based; outline: as §1

CCN(CC)CCNC(=O)c1cn(CC)c2cc(Cl)ccc2c1=O.Cl
solubility [1]: > 10 mg/mL | IC50 (HEp-2): 42.3 µM | IC50 (MCF7): 25.1 µM | IC50 (BGC-823): 12.3 µM | IC50 (HepG2): 9.52 µM | IC50 (HeLa): 13.8 µM | IC50 (PC-3): 15.9 µM | IC50 (HCT-8): 25.1 µM | IC50 (HCT-116): 19.8 µM | IC50 (RKO): 23.4 µM

CCN(CC)CCCNC(=O)c1c[nH]c2cc(Br)ccc2c1=O.Cl
solubility [1]: > 10 mg/mL | IC50 (HEp-2): 44.7 µM | IC50 (MCF7): 21.1 µM | IC50 (BGC-823): 44.7 µM | IC50 (HepG2): 45.7 µM | IC50 (HeLa): > 50 µM | IC50 (PC-3): > 50 µM | IC50 (HCT-8): > 50 µM | IC50 (HCT-116): 44.3 µM | IC50 (RKO): 38.7 µM

CCN(CC)CCCNC(=O)c1c[nH]c2cc(F)ccc2c1=O.Cl
solubility [1]: > 10 mg/mL | IC50 (HEp-2): 45.1 µM | IC50 (MCF7): 36.8 µM | IC50 (BGC-823): 46.3 µM | IC50 (HepG2): > 50 µM | IC50 (HeLa): 39.4 µM | IC50 (PC-3): > 50 µM | IC50 (HCT-8): 48.5 µM | IC50 (HCT-116): 38.6 µM | IC50 (RKO): 29.8 µM

CCN(CC)CCCNC(=O)c1c[nH]c2cc(OC)ccc2c1=O.Cl
solubility [1]: > 10 mg/mL | IC50 (HEp-2): 40.8 µM | IC50 (MCF7): 34.7 µM | IC50 (BGC-823): 40.8 µM | IC50 (HepG2): 47.9 µM | IC50 (HeLa): 39.8 µM | IC50 (PC-3): > 50 µM | IC50 (HCT-8): 44.6 µM | IC50 (HCT-116): 38.9 µM | IC50 (RKO): 42.5 µM

CCOC(=O)c1cn(C)c2cc(Cl)ccc2c1=O
IC50 (HEp-2): 25 µM | IC50 (MCF7): > 50 µM | IC50 (BGC-823): 30.2 µM | IC50 (HepG2): 38 µM | IC50 (HeLa): > 50 µM | IC50 (PC-3): > 50 µM | IC50 (HCT-8): > 50 µM | IC50 (HCT-116): > 50 µM | IC50 (RKO): > 50 µM

CCN(CC)CCNC(=O)c1cn(C)c2cc(Cl)ccc2c1=O.Cl
solubility [1]: > 10 mg/mL | IC50 (HEp-2): 17.8 µM | IC50 (MCF7): 22.4 µM | IC50 (BGC-823): 27.6 µM | IC50 (HepG2): 10.2 µM | IC50 (HeLa): 28.9 µM | IC50 (PC-3): 31.6 µM | IC50 (HCT-8): 32.6 µM | IC50 (HCT-116): 15.6 µM | IC50 (RKO): 24.6 µM

C=CCn1cc(C(=O)OCC)c(=O)c2ccc(Cl)cc21
IC50 (HEp-2): > 50 µM | IC50 (MCF7): 49.8 µM | IC50 (BGC-823): > 50 µM | IC50 (HepG2): 43.8 µM | IC50 (HeLa): > 50 µM | IC50 (PC-3): > 50 µM | IC50 (HCT-8): 45.2 µM | IC50 (HCT-116): > 50 µM | IC50 (RKO): 48 µM

CCOC(=O)c1cn(CCCc2ccccc2)c2cc(Cl)ccc2c1=O
IC50 (HEp-2): 7.63 µM | IC50 (MCF7): 14.1 µM | IC50 (BGC-823): 18.6 µM | IC50 (HepG2): 15.1 µM | IC50 (HeLa): 14.8 µM | IC50 (PC-3): 16.1 µM | IC50 (HCT-8): 17 µM | IC50 (HCT-116): 10.8 µM | IC50 (RKO): 9.86 µM

CCN(CC)CCCNC(=O)c1cn(CC)c2cc(Cl)ccc2c1=O.Cl
solubility [1]: > 10 mg/mL | IC50 (HEp-2): 9.82 µM | IC50 (MCF7): 14.1 µM | IC50 (BGC-823): 11.7 µM | IC50 (HepG2): 10.5 µM | IC50 (HeLa): 15.1 µM | IC50 (PC-3): 12.6 µM | IC50 (HCT-8): 16.9 µM | IC50 (HCT-116): 8.78 µM | IC50 (RKO): 10.2 µM

CCN(CC)CCCNC(=O)c1cn(Cc2ccccc2)c2cc(Cl)ccc2c1=O.Cl
solubility [1]: > 10 mg/mL | IC50 (HEp-2): 4.51 µM | IC50 (MCF7): 4.54 µM | IC50 (BGC-823): 5.21 µM | IC50 (HepG2): 4.43 µM | IC50 (HeLa): 4.9 µM | IC50 (PC-3): 10.2 µM | IC50 (HCT-8): 19.5 µM | IC50 (HCT-116): 8.65 µM | IC50 (RKO): 7.89 µM

CCN(CC)CCNC(=O)c1cn(Cc2ccccc2)c2cc(Cl)ccc2c1=O.Cl
solubility [1]: > 10 mg/mL | IC50 (HEp-2): 7.02 µM | IC50 (MCF7): 15.8 µM | IC50 (BGC-823): 10.2 µM | IC50 (HepG2): 4.32 µM | IC50 (HeLa): 5.83 µM | IC50 (PC-3): 9.5 µM | IC50 (HCT-8): 23.1 µM | IC50 (HCT-116): 11.2 µM | IC50 (RKO): 14.3 µM

CCCCn1cc(C(=O)OCC)c(=O)c2ccc(Cl)cc21
IC50 (HEp-2): 35.5 µM | IC50 (MCF7): > 50 µM | IC50 (BGC-823): 43.6 µM | IC50 (HepG2): 28.3 µM | IC50 (HeLa): > 50 µM | IC50 (PC-3): 41.7 µM | IC50 (HCT-8): > 50 µM | IC50 (HCT-116): 39.8 µM | IC50 (RKO): 45.2 µM

CCN(CC)CCCNC(=O)c1c[nH]c2cc(Cl)ccc2c1=O.Cl
solubility [1]: > 10 mg/mL | IC50 (HEp-2): 25.1 µM | IC50 (MCF7): 22.4 µM | IC50 (BGC-823): 23.4 µM | IC50 (HepG2): 28.2 µM | IC50 (HeLa): 22.4 µM | IC50 (PC-3): 39.8 µM | IC50 (HCT-8): 28.8 µM | IC50 (HCT-116): 23.3 µM | IC50 (RKO): 25.2 µM

Oc1ccnc2cc(Cl)ccc12
IC50 (HEp-2): > 50 µM | IC50 (MCF7): > 50 µM | IC50 (BGC-823): > 50 µM | IC50 (HepG2): > 50 µM | IC50 (HeLa): > 50 µM | IC50 (PC-3): > 50 µM | IC50 (HCT-8): > 50 µM | IC50 (HCT-116): > 50 µM | IC50 (RKO): > 50 µM

CCCCn1cc(C(=O)NCCN(CC)CC)c(=O)c2ccc(Cl)cc21.Cl
solubility [1]: > 10 mg/mL | IC50 (HEp-2): 22.6 µM | IC50 (MCF7): 35.5 µM | IC50 (BGC-823): 7.11 µM | IC50 (HepG2): 6.92 µM | IC50 (HeLa): 21.6 µM | IC50 (PC-3): 44.6 µM | IC50 (HCT-8): 46.8 µM | IC50 (HCT-116): 21 µM | IC50 (RKO): 16.8 µM

CCOC(=O)c1cn(Cc2ccccc2)c2cc(Cl)ccc2c1=O
IC50 (HEp-2): 19.1 µM | IC50 (MCF7): 15.8 µM | IC50 (BGC-823): 13.8 µM | IC50 (HepG2): 22.4 µM | IC50 (HeLa): 16.2 µM | IC50 (PC-3): 27.9 µM | IC50 (HCT-8): 27.4 µM | IC50 (HCT-116): 21.3 µM | IC50 (RKO): 16.3 µM

C=CCn1cc(C(=O)NCCN(CC)CC)c(=O)c2ccc(Cl)cc21.Cl
solubility [1]: > 10 mg/mL | IC50 (HEp-2): 24 µM | IC50 (MCF7): 47.9 µM | IC50 (BGC-823): 12 µM | IC50 (HepG2): 19.1 µM | IC50 (HeLa): 38.9 µM | IC50 (PC-3): 44.5 µM | IC50 (HCT-8): 30.2 µM | IC50 (HCT-116): 35.6 µM | IC50 (RKO): 30.1 µM

CCOC(=O)c1cn(CC)c2cc(Cl)ccc2c1=O
IC50 (HEp-2): > 50 µM | IC50 (MCF7): > 50 µM | IC50 (BGC-823): 40.7 µM | IC50 (HepG2): 47.9 µM | IC50 (HeLa): > 50 µM | IC50 (PC-3): > 50 µM | IC50 (HCT-8): > 50 µM | IC50 (HCT-116): > 50 µM | IC50 (RKO): > 50 µM

CCN(CC)CCCNC(=O)c1cn(C)c2cc(Cl)ccc2c1=O.Cl
solubility [1]: > 10 mg/mL | IC50 (HEp-2): 4.51 µM | IC50 (MCF7): 10 µM | IC50 (BGC-823): 17.8 µM | IC50 (HepG2): 8.72 µM | IC50 (HeLa): 9.5 µM | IC50 (PC-3): 15.8 µM | IC50 (HCT-8): 22.4 µM | IC50 (HCT-116): 9.85 µM | IC50 (RKO): 11.2 µM

C=CCn1cc(C(=O)NCCCN(CC)CC)c(=O)c2ccc(Cl)cc21.Cl
solubility [1]: > 10 mg/mL | IC50 (HEp-2): 14.5 µM | IC50 (MCF7): 35.5 µM | IC50 (BGC-823): 15.1 µM | IC50 (HepG2): 12.6 µM | IC50 (HeLa): 19.1 µM | IC50 (PC-3): 14.1 µM | IC50 (HCT-8): 30 µM | IC50 (HCT-116): 18.7 µM | IC50 (RKO): 16.3 µM

CCCCn1cc(C(=O)NCCCN(CC)CC)c(=O)c2ccc(Cl)cc21.Cl
solubility [1]: > 10 mg/mL | IC50 (HEp-2): 11.2 µM | IC50 (MCF7): 12.3 µM | IC50 (BGC-823): 9.12 µM | IC50 (HepG2): 5.63 µM | IC50 (HeLa): 15.4 µM | IC50 (PC-3): 8.31 µM | IC50 (HCT-8): 28.8 µM | IC50 (HCT-116): 7.84 µM | IC50 (RKO): 9.65 µM
